pEC50, pKd: −log10 of the molar value. Values joined by “and” are separate entries in the source; they are usually repeats but may differ in a detail not shown here. Equal entries are not always repeated. Where two headings read alike, the source gives them in different places. One block for each compound: values may come before it.
Experiments:
NAPE-PLD [1] = molecular target: T1, NAPE-PLD (Homo sapiens, UniProt Q6IQ20); test: Binding kinetics by surface plasmon resonance; conditions: for binding affinity compared with another bile acid: SPR, 25 °C, comparison in words
T1 sequence (Q6IQ20 48-393 limits assumed): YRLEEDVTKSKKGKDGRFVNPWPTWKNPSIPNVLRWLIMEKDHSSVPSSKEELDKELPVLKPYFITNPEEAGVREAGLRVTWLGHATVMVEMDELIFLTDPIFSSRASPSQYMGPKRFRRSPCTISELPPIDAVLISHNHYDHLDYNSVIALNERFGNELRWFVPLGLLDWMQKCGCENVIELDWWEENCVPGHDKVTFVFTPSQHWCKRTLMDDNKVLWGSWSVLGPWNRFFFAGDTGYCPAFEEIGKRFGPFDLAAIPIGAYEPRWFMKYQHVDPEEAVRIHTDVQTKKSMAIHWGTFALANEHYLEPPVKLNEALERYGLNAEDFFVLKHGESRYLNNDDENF

NAPE-PLD [2] = molecular target: T1, NAPE-PLD; test: Fluorescence-based NAPE-PLD activity assay with substrate PED6; assay type: biochemical
How it was run: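 Recombinant human enzyme, purified by amylose then Ni-affinity and size exclusion. Enzyme at 25 nM in 50 mM Tris-HCl pH 8 was pre-incubated 1 h at room temperature with test bile acids (0–5 mM). PED6 was added to 10 μM final (1% DMSO/ethyl acetate). Fluorescence was read after 30 min at 25 °C in the dark ([…] filters). Monohydroxy bile acid was run with 0.2% w/v DCA.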

NAPE-PLD [3] = molecular target: T1, NAPE-PLD; test: Elastic incoherent neutron scattering; conditions: DCA ~10 times the concentration of the enzyme, 280-307 K, D2O buffer
How it was run: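 Purified enzyme in D2O (five exchanges against 100× volume) at 100 mg/mL, with DCA at 0.00, 0.05, 0.15, 0.50 or 1.00% w/v (DCA:enzyme ratios 0–10). Elastic spectra were collected at […], ~3 h per point, on IN13 (up to 100 ps). <u2> came from the slope of ln elastic intensity versus Q2. Force constant came from the <u2>-versus-T slope under a quasi-harmonic approximation.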

NAPE-PLD [4] = molecular target: T1, NAPE-PLD; test: Enzyme kinetics by UPLC-MS/MS in the presence of DCA; assay type: biochemical; conditions: for Km / maximum velocity (Vmax): DCA 0.2% w/v, 37 °C, 15 min, UPLC-MS/MS
How it was run: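 Recombinant enzyme was incubated with varying N-arachidonoyl-PE or N-palmitoyl-PE in 0.05 M Tris-HCl pH 7.4 with 0.2% w/v DCA, 15 min, 37 °C. Reactions were stopped with cold acetonitrile containing AEA-d4 or PEA-d4 internal standard, centrifuged, and the organic layer taken. Products (AEA, PEA) were quantified by UPLC-MS/MS MRM in positive ESI against weighted (1/x) calibration curves. Runs were in triplicate. Km and Vmax came from Michaelis–Menten fits.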

NAPE-PLD [5] = conditions: without bile acid; cited from earlier work

Compound: C[C@H](CCC(=O)NCCC[N+](C)(C)CCCS(=O)(=O)[O-])[C@H]1CC[C@H]2[C@@H]3[C@H](O)C[C@@H]4C[C@H](O)CC[C@]4(C)[C@H]3C[C@H](O)[C@]12C [CHAPS]
binding affinity compared with another bile acid (NAPE-PLD [1]): ~tenfold lower

Compound: CC(=O)O[C@H]1C[C@@]2(C)[C@@H](C[C@@H](O)[C@H]3[C@@]4(C)CC[C@@H](O)[C@@H](C)[C@@H]4CC[C@@]32C)/C1=C(\CCC=C(C)C)C(=O)O [FA, fusidic acid]
pKd (NAPE-PLD [1]): ~4.15

Compound: C[C@H](CCC(=O)NCC(=O)O)[C@H]1CC[C@H]2[C@@H]3[C@H](O)C[C@@H]4C[C@H](O)CC[C@]4(C)[C@H]3CC[C@]12C [GCDG]
pEC50 (NAPE-PLD [2]; read-out: EC50 of enzyme activation, enzyme 25 nM, PED6 substrate, 25 °C, 30 min): ~2.44

Compound: C[C@H](CCC(=O)NCCS(=O)(=O)O)[C@H]1CC[C@H]2[C@@H]3[C@H](O)C[C@@H]4C[C@H](O)CC[C@]4(C)[C@H]3C[C@H](O)[C@]12C [TCA, taurocholic acid]
binding affinity compared with another bile acid (NAPE-PLD [1]): ~tenfold lower

The next lines start with results.

pKd (NAPE-PLD [1]): ~3.39
binding affinity compared with another bile acid (NAPE-PLD [1]): ~tenfold lower binding affinity
Compound: C[C@H](CCC(=O)O)[C@H]1CC[C@H]2[C@@H]3[C@H](O)C[C@@H]4C[C@H](O)CC[C@]4(C)[C@H]3C[C@H](O)[C@]12C [CA, cholic acid]

pKd (NAPE-PLD [1]): ~4.60
pEC50 (NAPE-PLD [2]): ~2.37
Compound: C[C@H](CCC(=O)O)[C@H]1CC[C@H]2[C@@H]3[C@H](O)C[C@@H]4C[C@H](O)CC[C@]4(C)[C@H]3CC[C@]12C [CDCA, chenodeoxycholic acid]

pKd (NAPE-PLD [1]): ~4.37
effect on protein flexibility (force constant k, mean square displacement) (NAPE-PLD [3]): the system lost flexibility
Compound: C[C@H](CCC(=O)O)[C@H]1CC[C@H]2[C@@H]3CC[C@@H]4C[C@H](O)CC[C@]4(C)[C@H]3C[C@H](O)[C@]12C [DCA, deoxycholic acid]

pKd (NAPE-PLD [1]): ~4.70
Compound: C[C@H](CCC(=O)O)[C@H]1CC[C@H]2[C@@H]3CC[C@@H]4C[C@H](O)CC[C@]4(C)[C@H]3CC[C@]12C [LCA, lithocholic acid]
effect on NAPE-PLD enzyme activity (NAPE-PLD [2]; bile acid alone, PED6 substrate): not able alone to solubilize the substrate and activate the membrane enzyme

Km (NAPE-PLD [4]): ~9 µM and 9.6 µM
rate of hydrolysis compared with N-palmitoyl-phosphatidylethanolamine (NAPE-PLD [4]; in the presence of deoxycholic acid): ~ 7 times
Compound: N-arachidonyl-phosphatidylethanolamine [N-arachidonoyl-PE]
maximum velocity (Vmax) (NAPE-PLD [4]): 1131 (± 124.4) nmol/min/mg protein and ~ 1131 nmol/min/mg protein
Vmax (NAPE-PLD [5]): ~ 73 nmol/min/mg

Km (NAPE-PLD [4]): ~9 µM and 9.2 µM
Compound: N-palmitoyl-phosphatidylethanolamine [N-palmitoyl-PE]
maximum velocity (Vmax) (NAPE-PLD [4]): 155.8 (± 38.36) nmol/min/mg protein and ~ 156 nmol/min/mg protein
Vmax (NAPE-PLD [5]): ~ 98 nmol/min/mg

— PMC5074845 (ACS chemical biology, 2016)
